Test results reported in ChEMBL document CHEMBL1833793 (Bioorg Med Chem Lett, 2011).

Key:
[1] = molecular target: T1, 5-hydroxytryptamine receptor 1A (Homo sapiens, UniProt P08908); test: Binding affinity to human 5HT1A receptor
T1 sequence (P08908 whole entry): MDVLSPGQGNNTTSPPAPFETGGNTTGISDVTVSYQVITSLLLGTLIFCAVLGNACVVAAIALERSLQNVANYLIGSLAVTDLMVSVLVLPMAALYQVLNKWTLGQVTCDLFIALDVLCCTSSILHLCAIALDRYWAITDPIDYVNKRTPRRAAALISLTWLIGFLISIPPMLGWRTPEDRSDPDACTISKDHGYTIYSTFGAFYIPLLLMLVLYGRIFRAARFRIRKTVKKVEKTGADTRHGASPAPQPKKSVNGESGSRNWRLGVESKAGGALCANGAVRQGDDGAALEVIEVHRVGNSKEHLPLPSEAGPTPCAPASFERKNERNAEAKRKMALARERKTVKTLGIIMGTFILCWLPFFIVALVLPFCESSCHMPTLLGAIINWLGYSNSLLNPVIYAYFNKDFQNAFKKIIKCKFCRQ

[2] = molecular target: T2, Neuropeptide Y receptor type 5 (Rattus norvegicus, UniProt Q63634); test: Antagonist activity at rat NPY5 receptor; type: functional
T2 sequence (Q63634 whole entry): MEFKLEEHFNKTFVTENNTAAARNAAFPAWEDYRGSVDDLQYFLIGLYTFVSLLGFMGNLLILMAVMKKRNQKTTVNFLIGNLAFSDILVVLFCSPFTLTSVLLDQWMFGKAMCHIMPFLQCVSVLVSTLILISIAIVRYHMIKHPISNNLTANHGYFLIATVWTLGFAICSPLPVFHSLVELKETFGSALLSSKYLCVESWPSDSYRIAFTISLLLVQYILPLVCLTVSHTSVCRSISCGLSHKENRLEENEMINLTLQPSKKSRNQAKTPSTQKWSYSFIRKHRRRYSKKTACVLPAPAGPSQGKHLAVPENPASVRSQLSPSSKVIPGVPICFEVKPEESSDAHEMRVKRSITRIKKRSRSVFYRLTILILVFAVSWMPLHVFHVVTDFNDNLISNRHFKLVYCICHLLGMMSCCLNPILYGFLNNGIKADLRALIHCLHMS

[3] = Plasma concentration in cPP-induced feeding rat model at 30 mg/kg, po after 1 hr; type: ADME, organism-based; set-up: dose 30 mg/kg, route oral
How it was run: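 Satellite rats (n = 2/dose per week), cannulated in the lateral cerebral ventricle for the feeding study, dosed orally at 3, 10 or 30 mg/kg as a suspension in 20% HP-β-cyclodextrin. Plasma was sampled 1, 2, 4, 6 or 24 h after dosing, alongside i.c.v. cPP (0.6 nmol) feeding tests. Values are given as mean with SD.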

[4] = Drug uptake in brain of cPP-induced feeding rat model at 10 mg/kg, po after 4 hrs; type: ADME, organism-based; set-up: dose 10 mg/kg, route oral; conditions: read-out: Drug uptake
How it was run: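 Satellite rats (n = 2/dose) sampled each week alongside the cPP feeding test; Lu-series dosed po at 3, 10 or 30 mg/kg as suspension in 20% HP-β-cyclodextrin; plasma (ng/mL) and brain tissue (ng/g) levels taken at 1, 2, 4, 6 and 24 h post-dose; mean ± SD reported.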

Liver microsomes = test: Intrinsic clearance in human liver microsome; type: ADME
[5] = Drug uptake in rat brain at 10 mg/kg, po after 4 hrs; type: ADME, organism-based; set-up: dose 10 mg/kg, route oral; conditions: read-out: Drug uptake
How it was run: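 Rat single oral dose of 10 mg/kg, two animals; plasma and brain homogenate levels measured at 4 h and averaged; quantification limit 2 ng/mL plasma, 2 ng/g brain.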

[6] = Plasma protein binding in rat; type: ADME, cell-free; conditions: read-out: PPB (converted)

CS(=O)(=O)NC[C@H]1CC[C@H](Nc2nc3c(s2)CCSc2ccccc2-3)CC1
Ki [1]: 478 nM | Ki [2]: 1.4 nM | concentration at 1 h [3]: 267 ng/mL | concentration at 4 h [4]: 172 ng/g | CL (Liver microsomes): 2.5 L/min | concentration at 4 h [5]: 460 ng/g | fraction unbound [6]: 0.006
